The source of these data is ChEMBL document CHEMBL1145015, “Structure-activity relationships of 1,2,4-benzotriazine 1,4-dioxides as hypoxia-selective analogues of tirapazamine” (J Med Chem, 2003).

Data set [1] has as its system HT-29. Put plainly: Inhibitory concentration against human adenocarcinoma HT-29 cell line under hypoxic condition. The data set is classed as functional, cell-based. The procedure, abridged: (§1)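 SRB proliferation assay in 96-well plates. SCCVII (200 cells) or HT-29 (1000 cells) seeded in αMEM + 10% FCS with glucose (17 mM final) and 100 μM 2'-deoxycytidine, then attached for 3 h. Cells exposed for 4 h at 37 °C to 2-fold serial dilutions in triplicate, either oxic (20% O2, 5% CO2) or in an anaerobic chamber (<0.001% O2). After washing, cells grew for 5 (oxic) or 6 (anoxic) days before SRB staining. IC50 values are the mean of three independent experiments.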

Data set [2] can be described thus: Concentration required to reduce plating efficiency to 10 percent of controls, under aerobic conditions in mouse SCCVII tumor cells. The data set is classed as functional, SCC-7. In short, it runs like this: (§2)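 SCCVII cells plated in glass dishes (2×10^5 to 1×10^6 per dish) 1–2 days ahead. Drug freshly dissolved, given in complete medium for 1 h at 37 °C with shaking. Hypoxia (<200 ppm O2) by repeated evacuation/flushing with 95% N2 + 5% CO2; aerobic controls flushed with 95% air + 5% CO2. Cells washed, trypsinized, replated. Crystal violet stain after 10–14 days, >50-cell colonies scored. C10 is the concentration giving 10% of control plating efficiency.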

Data set [3] in a line: Interexperimental difference between the hypoxic and aerobic cytotoxicity using human adenocarcinoma HT-29 cell line. The data set is classed as functional.
Data set [4] in a line: Intraexperimental difference between the hypoxic and aerobic cytotoxicity in mouse SCCVII tumor cells. It counts as functional, SCC-7. The procedure, abridged:
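Clonogenic SCCVII survival after 1 h drug exposure at 37 °C, either hypoxic (<200 ppm O2, 95% N2/5% CO2) or aerobic (95% air/5% CO2). Colonies of >50 cells counted after 10–14 days. HCR = aerobic C10 / hypoxic C10, with both values from the same experiment.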

A short description of data set [5]: Concentration required to reduce plating efficiency to 10 percent of controls, under hypoxic conditions in mouse SCCVII tumor cells. It counts as functional, SCC-7. The procedure, abridged:
as §2

Data set [6] concerns SCC-7. Description: Inhibitory concentration against murine SCCVII cell line under aerobic condition. The settings on record: Mus musculus. It counts as functional, cell-based. In short, it runs like this: as §1
Data set [7] concerns SCC-7. Put plainly: Inhibitory concentration against murine SCCVII cell line under hypoxic condition. Particulars: Mus musculus. The data set is classed as functional, cell-based. In short, it runs like this:
as §1

The nature of data set [8]: Intraexperimental ratio of hypoxic TPZ C10 to hypoxic BTO C10 in mouse SCCVII tumor cells. The data set is classed as functional, SCC-7. In short, it runs like this: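 Computed within each experiment from the clonogenic SCCVII assay (1 h drug exposure, hypoxia <200 ppm O2 by gas evacuation/flushing, colony counting after 10–14 days). RHT = C10 of TPZ under hypoxia divided by C10 of the analogue under hypoxia.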

A short description of data set [9]: Interexperimental difference between the hypoxic and aerobic cytotoxicity using murine SCCVII cell line. It counts as functional, SCC-7.
For data set [10], the system named is HT-29. Put plainly: Inhibitory concentration against human adenocarcinoma HT-29 cell line under aerobic condition. It counts as functional, cell-based. The procedure, abridged:
as §1

Data set [11] concerns SCC-7. Description: Interexperimental ratio of hypoxic TPZ C10 to hypoxic BTO C10 using murine SCCVII cell line. It counts as functional, Mus musculus.
For data set [12], the system named is HT-29. Description: Interexperimental ratio of hypoxic TPZ C10 to hypoxic BTO C10 using human adenocarcinoma HT-29 cell line. The data set is classed as functional.
Data set [13] can be described thus: Partition coefficient (logP). The data set is classed as physicochemical. The settings on record: octanol/water. In short, it runs like this:
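Octanol/water partition at pH 7.4, measured by low-volume shake flask. Drug in both the octanol and buffer phases quantified by HPLC.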

A word on the IC50: it is the concentration at which inhibition is half-maximal. A lower IC50 goes with higher potency. As usually defined, the logP is a log measure of how a compound divides between an organic and an aqueous phase. The low end stands for lower lipophilicity, the high end for higher lipophilicity. For `Nc1n[n+]([O-])c2ccccc2[n+]1[O-]` [TIRAPAZAMINE], the concentration for half-maximal inhibition (IC50) turned out to be 5.3 µM in the data set on HT-29 [1], 71.7 µM with SCC-7 [6], 2.4 µM with SCC-7 [7] and 196 µM with HT-29 [10]. Further, the values for the C10 in [2] and in data set [5] were 2644 µM and 10.2 µM, respectively. Further, the HCR amounted to 37 in data set [3], 258 in data set [4] and 32.9 in data set [9]. Besides, the RHT (in [8]; with SCC-7 [11]; in the data set on HT-29 [12]) was 1 each time. The compound also returned a log partition coefficient (logP) in data set [13] of -0.34.
Turning to `Nc1n[n+]([O-])c2cc(C(F)(F)F)ccc2[n+]1[O-]`, the IC50 turned out to be 2.1 µM in the data set on HT-29 [1], 23.9 µM with SCC-7 [6], 0.92 µM in the data set with SCC-7 [7] and 79.1 µM in the data set with HT-29 [10]. The C10 in data set [2] came to 305 µM; in [5] it was 9.14 µM. Further, the HCR in data set [3] came to 35.7; in data set [4], 33.3; in data set [9], 27.7. For the same compound, the values for the RHT (in data set [8]; with SCC-7 [11]; with HT-29 [12]) were 1.1, 2.6 and 2.5, respectively. The compound further gave a logP in [13] of 0.81.
On to `Nc1n[n+]([O-])c2cc([N+](=O)[O-])ccc2[n+]1[O-]`, for which the IC50 was 0.79 µM in the data set with HT-29 [1], 2.8 µM in the data set with SCC-7 [6], 0.7 µM in the data set with SCC-7 [7] and 14.1 µM with HT-29 [10]. In addition, the C10 in [2] was 36.3 µM; in [5], 5.37 µM. Also, the HCR in [3] came out at 14.8; in data set [4] it was 6.8; in data set [9] it was 4.1. Besides, the RHT in [8] was 1.9; with SCC-7 [11], 3.4; in the data set on HT-29 [12] it was 6.7.
Consider `CS(=O)(=O)c1cccc2c1[n+]([O-])nc(N)[n+]2[O-]`, for which the IC50 in the data set with HT-29 [1] was found to be 15.1 µM; in the data set on SCC-7 [6] it was 15.5 µM; in the data set with SCC-7 [7] it was 9.7 µM; with HT-29 [10] it was 69.8 µM. In addition, the C10 stood at 338 µM in data set [2] and 50.8 µM in data set [5]. Moreover, the HCR in [3] worked out at 4.5; in data set [4] it was 6.7; in data set [9] it was 1.6. Also, the RHT in [8] was determined as 0.2; in the data set on SCC-7 [11], 0.2; in the data set on HT-29 [12], 0.4. Further, the log partition coefficient (logP) in data set [13] was -1.38.
`Nc1n[n+]([O-])c2c(F)cccc2[n+]1[O-]`: the IC50 in the data set on HT-29 [1] amounted to 2.1 µM; in the data set with SCC-7 [6], 23.7 µM; in the data set with SCC-7 [7] it was 1.2 µM; in the data set on HT-29 [10] it was 8.7 µM. Further, the C10 came to 132 µM in data set [2] and 10.2 µM in [5]. The HCR in [3] is 4.1; in data set [4] it was 13; in [9] it was 13.9. In addition, the RHT in [8] is 1; in the data set on SCC-7 [11], 1.9; in the data set on HT-29 [12], 2.5.
As to `COc1cccc2c1[n+]([O-])nc(N)[n+]2[O-]`, the IC50 with HT-29 [1] turned out to be 28.8 µM; in the data set on SCC-7 [6] it was 288 µM; with SCC-7 [7] it was 13.5 µM; with HT-29 [10], 624 µM. Besides, the C10 is over 135 µM in data set [2] and 25.4 µM in data set [5]. Further, the HCR in data set [3] is on record as 21.9; in data set [4] it was over 5.3; in data set [9] it was 25.7. Also, the RHT in data set [8] worked out at 0.4; in the data set on SCC-7 [11], 0.2; in the data set on HT-29 [12], 0.2.
